Measured values pooled from the literature.
Protocols differ between the studies behind these lines.
SLC6A3: Sodium-dependent dopamine transporter (SLC6A3, Homo sapiens, UniProt Q01959)
CA12: Carbonic anhydrase 12 (CA12, Homo sapiens, UniProt O43570)
DRD3: D(3) dopamine receptor (DRD3, Homo sapiens, UniProt P35462)
Lyn: Tyrosine-protein kinase Lyn (Lyn, Mus musculus, UniProt P25911)
USP51: Ubiquitin carboxyl-terminal hydrolase 51 (USP51, Homo sapiens, UniProt Q70EK9)

Compound | target | test | system | conditions | inhibition [%]
Clc1ccc(C(c2ccccc2)c2nnnn2CCCCN2CCN(CCCc3ccccc3)CC2)cc1 (stereo not shown) | SLC6A3 | transporter uptake, inhibitor | HEK293 | 1 µM | 81.6
CCOC(=O)C1CSc2[nH]c(=O)sc2C1c1cn(-c2ccccc2)nc1-c1ccc(OC)cc1 (stereo not shown) | CA12 | enzyme activity, inhibitor, absorbance | – | 0.1 µM | 37.6
O=C(CCN1CCC(O)(c2ccc(F)cc2)C1)c1ccc2c(c1)OCCO2 (stereo not shown) | DRD3 | enzyme activity, inhibitor | – | 10 µM | 9
Cc1ccc(Nc2nccc(N(C)c3ccc4c(C)n(C)nc4c3)n2)cc1S(N)(=O)=O | Lyn | enzyme activity, inhibitor | – | 10 µM | 97
CCOC(=O)C1CSc2[nH]c(=O)sc2C1c1cn(-c2ccccc2)nc1-c1ccccc1 (stereo not shown) | CA12 | enzyme activity, inhibitor, absorbance | – | 1 µM | 46.7
NS(=O)(=O)c1ccc(CCNCc2ccc(-c3ccccc3F)o2)cc1 | DRD3 | enzyme activity, inhibitor | – | 10 µM | 44.2
CNC(=O)c1cc(Oc2ccc(NC(=O)Nc3ccc(Cl)c(C(F)(F)F)c3)cc2)ccn1 | Lyn | enzyme activity, inhibitor | – | 0.3 µM | 37
Clc1ccc(C(c2ccccc2)c2nnnn2CCCCN2CCC(Cc3ccc(Cl)c(Cl)c3)CC2)cc1 (stereo not shown) | SLC6A3 | transporter uptake, inhibitor | HEK293 | 1 µM | 67.8
CCN(CC)CCNC(=O)c1c(C)[nH]c(/C=C2\C(=O)Nc3ccc(F)cc32)c1C | Lyn | enzyme activity, inhibitor | – | 0.3 µM | 40
CS(=O)(=O)c1ccc(Nc2ccc3c(c2)OCO3)c([N+](=O)[O-])c1 | Solute carrier family 2, facilitated glucose transporter member 5 (SLC2A5, Homo sapiens, UniProt P22732) | transporter uptake, inhibitor | MCF7 | 25 µM | ~90
C[C@H](CCC(=O)NCC(=O)O)[C@H]1CC[C@H]2[C@@H]3[C@H](O)C[C@@H]4C[C@H](O)CC[C@]4(C)[C@H]3C[C@H](O)[C@]12C | USP51 | enzyme activity, inhibitor | – | 5 µM | 0
CCN(c1cc(C#CCN2CCOCC2)cc(C(=O)NCc2c(C)cc(C)[nH]c2=O)c1C)[C@H]1CC[C@H](N(C)CCOC)CC1 | Protein arginine N-methyltransferase 1 (PRMT1, Homo sapiens, UniProt Q99873) | enzyme activity, inhibitor | – | 1 µM | 10
O=C(c1ccc(Cl)cc1)N(Cc1ccccc1)C1CCCCC1 | Urotensin-2 receptor (UTS2R, Homo sapiens, UniProt Q9UKP6) | cell-free assay | – | 10 µM | 27.3
O=c1c(-c2ccc(O)cc2)coc2cc(O[C@@H]3O[C@H](CO)[C@@H](O)[C@H](O)[C@H]3O)ccc12 | USP51 | enzyme activity, inhibitor | – | 5 µM | 39
O=C(c1cccc(Cl)c1)N1CCN(CCNc2cc(=O)oc3ccccc23)CC1 | DRD3 | enzyme activity, inhibitor | – | 10 µM | -11.3
Nc1ncnc2c1ncn2[C@@H]1O[C@H](CO)C[C@H]1O | USP51 | enzyme activity, inhibitor | – | 5 µM | 24
Clc1ccc(C(c2ccccc2)c2nnnn2CCCCN2CCN(CCc3ccccc3)CC2)cc1 (stereo not shown) | SLC6A3 | transporter uptake, inhibitor | HEK293 | 1 µM | 62.1
FC(F)(F)c1cccc(-c2ccc(CNCCCN3CCOCC3)o2)c1 | DRD3 | enzyme activity, inhibitor | – | 10 µM | 50.7
CC(C)(COP(=O)(O)OP(=O)(O)OC[C@H]1O[C@@H](n2cnc3c(N)ncnc32)[C@H](O)[C@@H]1OP(=O)(O)O)[C@@H](O)C(=O)NCCC(=O)NCCS | Histone acetyltransferase KAT2A (KAT2A, Homo sapiens, UniProt Q92830) | enzyme activity, inhibitor, mobility shift | – | 10 µM | 29
O=C1NC(=S)C(=Cc2cn(-c3ccccc3)nc2-c2ccc(Br)cc2)S1 | CA12 | enzyme activity, inhibitor, absorbance | – | 0.1 µM | 11.1

Compound | target | test | system | conditions | inhibition [%]
c1ccc(CCCC2CCN(CCCCn3nnnc3C(c3ccccc3)c3ccccc3)CC2)cc1 | SLC6A3 | transporter uptake, inhibitor | HEK293 | 1 µM | 63
O=C1CC(N2CCN(Cc3ccccc3)CC2)C(=O)N1c1ccc2c(c1)OCCO2 (stereo not shown) | DRD3 | enzyme activity, inhibitor | – | 10 µM | -26
CCOC(=O)C1CSc2[nH]c(=O)sc2C1c1cn(-c2ccccc2)nc1-c1ccc(Cl)cc1 (stereo not shown) | CA12 | enzyme activity, inhibitor, absorbance | – | 10 nM | 27.6
c1ccc(CCCC2CCN(CCCn3nnnc3C(c3ccccc3)c3ccccc3)CC2)cc1 | SLC6A3 | transporter uptake, inhibitor | HEK293 | 1 µM | 30.4
CCn1c2ccccc2c2cc(CNCCCN3CCOCC3)ccc21 | DRD3 | enzyme activity, inhibitor | – | 10 µM | 13.5
Clc1ccc(C(c2ccc(Cl)cc2)c2nnnn2CCCCN2CCC(c3ccccc3)CC2)cc1 | SLC6A3 | transporter uptake, inhibitor | HEK293 | 1 µM | 90.1
CCOC(=O)C1CSc2[nH]c(=O)sc2C1c1cn(-c2ccccc2)nc1-c1ccc(Br)cc1 (stereo not shown) | CA12 | enzyme activity, inhibitor, absorbance | – | 0.1 µM | 31.5
CC1CCC(C(C)C)C(O)C1 (racemic) | USP51 | enzyme activity, inhibitor | – | 5 µM | 37
CC(=O)Nc1ccc(N2CC(O)=C(c3nc4ccccc4[nH]3)C2=N)cc1 | DRD3 | enzyme activity, inhibitor | – | 10 µM | -23.2
O=C(CO)[C@@H](O)[C@H](O)[C@H](O)CO | USP51 | enzyme activity, inhibitor | – | 5 µM | 97
CCOc1ccc(CNCC(O)c2ccccc2)cc1Br (stereo not shown) | DRD3 | enzyme activity, inhibitor | – | 10 µM | 11.4
NC(=O)NC1NC(=O)NC1=O (stereo not shown) | USP51 | enzyme activity, inhibitor | – | 5 µM | 13
Oc1cccc(Nc2nc(-c3ccc(F)cc3F)cs2)c1 | Peroxisome proliferator-activated receptor gamma (PPARG, Homo sapiens, UniProt P37231) | cell-free assay | – | 10 µM | 86.5
Fc1ccc(C(c2ccc(F)cc2)c2nnnn2CCCCN2CCC(c3ccccc3)CC2)cc1 | SLC6A3 | transporter uptake, inhibitor | HEK293 | 1 µM | 94.6
O=c1cc(-c2ccccc2)oc2cc(O)c(O)c(O)c12 | USP51 | enzyme activity, inhibitor | – | 5 µM | 95
O=C(c1ccc(F)cc1)N(Cc1ccccc1)C1CCCCC1 | Sodium- and chloride-dependent GABA transporter 1 (Slc6a1, Rattus norvegicus, UniProt P23978) | transporter uptake | – | 10 µM | 4
Cc1ccc(-c2nn(-c3ccccc3)cc2C2c3sc(=O)[nH]c3SC3C(=O)N(c4ccccc4)C(=O)C32)cc1 (stereo not shown) | CA12 | enzyme activity, inhibitor, absorbance | – | 0.1 µM | 33.2
CCCOC(=O)c1cc(O)c(O)c(O)c1 | USP51 | enzyme activity, inhibitor | – | 5 µM | 97
N#CC1CSc2[nH]c(=O)sc2C1c1cn(-c2ccccc2)nc1-c1ccc(Br)cc1 (stereo not shown) | CA12 | enzyme activity, inhibitor, absorbance | – | 10 µM | 84.7
Clc1ccc(C(c2ccc(Cl)cc2)c2nnnn2CCCCN2CCC(Cc3ccccc3)CC2)cc1 | SLC6A3 | transporter uptake, inhibitor | HEK293 | 1 µM | 78.5
